Source: ChEMBL document CHEMBL1806488, “Design, synthesis and biological evaluation of 2'-deoxy-2',2'-difluoro-5-halouridine phosphoramidate ProTides” (Bioorg Med Chem, 2011)

How the values were obtained:
Human alphaherpesvirus 3 [1] = test: Antiviral activity against thymidine kinase-deficient Varicella-zoster virus YS/R infected in human HEL cells assessed as reduction in the virus plaque formation; assay type: functional, organism-based; conditions: Human alphaherpesvirus 3, YS/R
Human betaherpesvirus 5 [2] = test: Antiviral activity against Human cytomegalovirus AD-169 infected in human HEL cells assessed as reduction in the virus plaque formation; assay type: functional, organism-based; conditions: Human betaherpesvirus 5, AD169, HEL
In short: (§1)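 HEL cells were infected with 100 PFU of HCMV (AD-169 or Davis) in the presence of compound.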

Human alphaherpesvirus 1 [3] = test: Antiviral activity against acyclovir-resistant TK-deficient Herpes simplex virus-1 KOS infected in human HEL cells assessed as inhibition of virus-induced cytopathic effect after 4 days by microscopic analysis; assay type: functional, organism-based; conditions: Human alphaherpesvirus 1, KOS, 96 h
L1210 = test: Antiproliferation activity against mouse L1210 cells after 2 days by coulter counter; assay type: cell-based; conditions: L1210, 48 h
In short: (§2)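 L1210, FM3A, CEM or HeLa cells at 300,000–500,000 cells/mL were mixed 1:1 with compound dilutions. Incubation at 37 °C lasted 2 days (L1210, FM3A) or 3 days (CEM, HeLa), after which cells were counted with a Coulter counter.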

Human alphaherpesvirus 2 = test: Antiviral activity against Herpes simplex virus-2 G infected in human HEL cells assessed as inhibition of virus-induced cytopathic effect after 4 days by microscopic analysis; assay type: functional, organism-based; conditions: Human alphaherpesvirus 2, strain G, 96 h
In short: (§3)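 Confluent monolayers (CRFK for feline herpes virus; HEL for HSV-2 G) were inoculated with 100 CCID50 of virus in the presence of compound at 200, 40, 8, … μM. Cytopathicity was scored once it was complete in untreated infected controls.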

[4] = Cytotoxicity against human HEL cells assessed as alteration of normal cell morphology by microscopic analysis; assay type: cell-based
In short: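 Uninfected HEL cells were examined under the microscope. The minimum cytotoxic concentration is the lowest concentration causing a detectable alteration of normal cell morphology.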

Felid alphaherpesvirus 1 = test: Antiviral activity against Feline herpesvirus infected in cat CRFK cells assessed as inhibition of virus-induced cytopathic effect after 4 days by microscopic analysis; assay type: functional, organism-based; conditions: Felid alphaherpesvirus 1, CRFK, 96 h; in short: as §3
Thymidine kinase [5] = biological target: T1, Thymidine kinase (Feline herpesvirus 1, UniProt P13159); test: Inhibition of Feline herpesvirus thymidine kinase assessed as phosphorylation of 1 uM [methyl-3H]dThd after 30 mins by scintillation counting; parameters: species or system Felid alphaherpesvirus 1
T1 sequence (P13159 whole entry): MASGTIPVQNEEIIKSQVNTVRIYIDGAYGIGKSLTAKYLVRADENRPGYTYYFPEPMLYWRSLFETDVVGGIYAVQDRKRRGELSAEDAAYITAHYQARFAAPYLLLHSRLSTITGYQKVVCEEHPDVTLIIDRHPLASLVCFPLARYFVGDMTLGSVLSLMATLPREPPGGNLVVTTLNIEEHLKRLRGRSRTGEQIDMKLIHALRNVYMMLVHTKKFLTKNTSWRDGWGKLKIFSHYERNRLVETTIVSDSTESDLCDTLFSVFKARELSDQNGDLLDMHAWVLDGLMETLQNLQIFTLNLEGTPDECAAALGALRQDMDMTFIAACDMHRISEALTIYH

CCRF-CEM = test: Antiproliferation activity against human CEM cells after 3 days by coulter counter; assay type: cell-based; conditions: 72 h; in short: as §2
HeLa = test: Antiproliferation activity against human HeLa cells after 3 days by coulter counter; assay type: cell-based; conditions: 72 h; in short: as §2
FM3A = test: Antiproliferation activity against mouse FM3A cells after 2 days by coulter counter; assay type: cell-based; conditions: 48 h; in short: as §2
[6] = Inhibition of Varicella-zoster virus thymidine kinase-mediated phosphorylation of [methyl-3H]dThd at 1 uM after 30 mins by scintillation counting; parameters: species or system Human alphaherpesvirus 3
Human alphaherpesvirus 3 [7] = test: Antiviral activity against thymidine kinase-deficient Varicella-zoster virus 07-1 infected in human HEL cells assessed as reduction in the virus plaque formation; assay type: functional, organism-based; conditions: Human alphaherpesvirus 3, 07-1, HEL
HEL = test: Cytotoxicity against human HEL cells by colorimetric formazan-based MTS assay; assay type: cell-based
Vaccinia virus = test: Antiviral activity against Vaccinia virus infected in human HEL cells assessed as inhibition of virus-induced cytopathic effect after 4 days by microscopic analysis; assay type: functional, organism-based; conditions: Orthopoxvirus vaccinia, 96 h
Human alphaherpesvirus 1 [8] = test: Antiviral activity against Herpes simplex virus 1 KOS infected in human HEL cells assessed as inhibition of virus-induced cytopathic effect after 4 days by microscopic analysis; assay type: functional, organism-based; conditions: Human alphaherpesvirus 1, KOS, 96 h
Thymidine kinase [9] = biological target: T2, Thymidine kinase (Human alphaherpesvirus 1, UniProt Q9QNF7); test: Inhibition of Herpes simplex virus-1 thymidine kinase-mediated phosphorylation of [methyl-3H]dThd at 1 uM after 30 mins by scintillation counting
T2 sequence (Q9QNF7 whole entry): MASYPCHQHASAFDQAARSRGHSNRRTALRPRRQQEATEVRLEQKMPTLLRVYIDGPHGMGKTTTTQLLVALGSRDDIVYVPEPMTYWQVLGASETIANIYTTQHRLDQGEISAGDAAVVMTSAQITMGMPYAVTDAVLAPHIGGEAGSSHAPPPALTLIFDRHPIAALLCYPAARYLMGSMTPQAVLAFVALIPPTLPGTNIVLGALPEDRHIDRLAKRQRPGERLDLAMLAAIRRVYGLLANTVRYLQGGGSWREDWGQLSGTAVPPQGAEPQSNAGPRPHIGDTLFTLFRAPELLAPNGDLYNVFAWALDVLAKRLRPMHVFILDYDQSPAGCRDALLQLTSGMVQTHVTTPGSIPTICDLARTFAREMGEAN

Human alphaherpesvirus 3 [10] = test: Antiviral activity against Varicella-zoster virus YS expressing thymidine kinase infected in human HEL cells assessed as reduction in the virus plaque formation; assay type: functional, organism-based; conditions: Human alphaherpesvirus 3, YS
Human betaherpesvirus 5 [11] = test: Antiviral activity against Human cytomegalovirus Davis infected in human HEL cells assessed as reduction in the virus plaque formation; assay type: functional, organism-based; conditions: Human betaherpesvirus 5, Davis; in short: as §1
[12] = Cytotoxicity against cat CRFK cells by colorimetric formazan-based MTS assay; assay type: cell-based, Felis catus
Human alphaherpesvirus 3 [13] = test: Antiviral activity against Varicella-zoster virus OKA expressing thymidine kinase infected in human HEL cells assessed as reduction in the virus plaque formation; assay type: functional, cell-based; conditions: Human alphaherpesvirus 3, strain Oka vaccine

SMILES | EC50 (Human alphaherpesvirus 3 [1]) | EC50 (Human betaherpesvirus 5 [2]) | EC50 (Human alphaherpesvirus 1 [3]) | IC50 (L1210) | EC50 (Human alphaherpesvirus 2) | MCC [4] | EC50 (Felid alphaherpesvirus 1) | IC50 (CCRF-CEM) | IC50 (HeLa) | IC50 (FM3A) | EC50 (Human alphaherpesvirus 3 [7]) | CC50 (HEL) | EC50 (Vaccinia virus) | EC50 (Human alphaherpesvirus 1 [8]) | EC50 (Human alphaherpesvirus 3 [10]) | EC50 (Human betaherpesvirus 5 [11]) | CC50 ([12]; crfk) | EC50 (Human alphaherpesvirus 3 [13]) | further results
O=c1[nH]c(=O)n([C@@H]2O[C@H](CO)[C@@H](O)C2(F)F)cc1I | > 50 µM | > 50 µM | 20 µM | 302 µM | 64 µM | > 50 µM | 1.2 µM | 154 µM | 230 µM | 409 µM | > 50 µM | > 100 µM | > 100 µM | 16 µM | 13 µM | > 50 µM | > 100 µM | 9.1 µM | IC50 (Thymidine kinase [5]): 38 µM; IC50 [6]: 19 µM; IC50 (Thymidine kinase [9]): 3.5 µM
O=c1[nH]c(=O)n([C@@H]2O[C@H](CO)[C@@H](O)C2(F)F)cc1Br | > 50 µM | > 50 µM | 73 µM | > 500 µM | > 100 µM | > 50 µM | 2.4 µM | > 500 µM | 458 µM | > 500 µM | > 50 µM | > 100 µM | > 100 µM | 15 µM | 23 µM | > 50 µM | > 100 µM | 11 µM | IC50 (Thymidine kinase [5]): 34 µM; IC50 [6]: 26 µM; IC50 (Thymidine kinase [9]): 7.5 µM
O=c1[nH]c(=O)n([C@@H]2O[C@H](CO)[C@@H](O)C2(F)F)cc1Cl | > 50 µM | > 50 µM | 78 µM | > 500 µM | ≥ 100 µM | > 50 µM | 13 µM | > 500 µM | ≥ 500 µM | > 500 µM | > 50 µM | > 100 µM | > 100 µM | 33 µM | > 50 µM | > 50 µM | > 100 µM | ≥ 50 µM | IC50 (Thymidine kinase [5]): 93 µM; IC50 [6]: 35 µM; IC50 (Thymidine kinase [9]): 22 µM
Cc1cn([C@@H]2O[C@H](CO)[C@@H](O)C2(F)F)c(=O)[nH]c1=O | > 50 µM | > 50 µM | 20 µM | > 500 µM | 39 µM | > 50 µM | > 100 µM | > 500 µM | > 500 µM | > 500 µM | > 50 µM | 100 µM | ≥ 100 µM | 12 µM | 10 µM | > 50 µM | > 100 µM | 5.8 µM | IC50 (Thymidine kinase [5]): 85 µM; IC50 [6]: 21 µM; IC50 (Thymidine kinase [9]): 2.8 µM
C[C@H](NP(=O)(OC[C@H]1O[C@@H](n2cc(I)c(=O)[nH]c2=O)C(F)(F)[C@@H]1O)Oc1ccccc1)C(=O)OCc1ccccc1 (stereo partly specified) | – | – | ≥ 100 µM | – | 50 µM | > 100 µM | 4.4 µM | – | – | – | – | – | 58 µM | 27 µM | – | – | ≥ 70 µM | – | –
COC(=O)[C@H](C)NP(=O)(OC[C@H]1O[C@@H](n2cc(I)c(=O)[nH]c2=O)C(F)(F)[C@@H]1O)Oc1ccccc1 (stereo partly specified) | – | > 50 µM | > 100 µM | 226 µM | > 100 µM | > 50 µM | 28 µM | 176 µM | 126 µM | 258 µM | > 50 µM | 51 µM | > 100 µM | > 100 µM | – | > 50 µM | > 100 µM | > 50 µM | –
C[C@H](NP(=O)(OC[C@H]1O[C@@H](n2cc(I)c(=O)[nH]c2=O)C(F)(F)[C@@H]1O)Oc1cccc2ccccc12)C(=O)OCc1ccccc1 (stereo partly specified) | – | > 50 µM | > 20 µM | 23 µM | > 20 µM | > 50 µM | > 20 µM | 21 µM | 29 µM | – | 37 µM | 49 µM | > 20 µM | > 20 µM | – | > 50 µM | 36 µM | 8.5 µM | –
COC(=O)[C@H](C)NP(=O)(OC[C@H]1O[C@@H](n2cc(I)c(=O)[nH]c2=O)C(F)(F)[C@@H]1O)Oc1cccc2ccccc12 (stereo partly specified) | > 50 µM | > 50 µM | > 100 µM | 134 µM | > 100 µM | > 50 µM | > 20 µM | 60 µM | 133 µM | 46 µM | > 50 µM | ≥ 100 µM | > 100 µM | > 100 µM | 29 µM | > 50 µM | 92 µM | 25 µM | –
C[C@H](NP(=O)(OC[C@H]1O[C@@H](n2cc(Br)c(=O)[nH]c2=O)C(F)(F)[C@@H]1O)Oc1ccccc1)C(=O)OCc1ccccc1 (stereo partly specified) | – | > 50 µM | > 100 µM | 50 µM | > 100 µM | > 50 µM | 11.6 µM | 104 µM | 148 µM | 91 µM | > 50 µM | ≥ 50 µM | > 100 µM | > 100 µM | – | > 50 µM | > 100 µM | 39 µM | –
C[C@H](NP(=O)(OC[C@H]1O[C@@H](n2cc(Cl)c(=O)[nH]c2=O)C(F)(F)[C@@H]1O)Oc1ccccc1)C(=O)OCc1ccccc1 (stereo partly specified) | – | > 50 µM | > 100 µM | 175 µM | > 100 µM | > 50 µM | > 100 µM | 196 µM | 200 µM | 226 µM | > 50 µM | ≥ 100 µM | > 100 µM | > 100 µM | – | > 50 µM | > 100 µM | > 50 µM | –
Nc1nc2c(ncn2COCCO)c(=O)[nH]1 [ACYCLOVIR] | – | – | – | – | – | > 250 µM | 1 µM | – | – | – | – | > 400 µM | > 250 µM | – | – | – | – | – | CC50 ([12]; CRFK cells): > 100 µM
O=c1[nH]c(=O)n([C@H]2C[C@H](O)[C@@H](CO)O2)cc1/C=C/Br [BRIVUDINE] | > 150 µM | – | – | – | – | ≥ 250 µM | 30 µM | – | – | – | ≥ 60 µM | 512 µM | 10 µM | – | – | – | > 100 µM | 0.03 µM | –
Nc1ccn(C[C@@H](CO)OCP(=O)(O)O)c(=O)n1 [CIDOFOVIR] | – | – | – | – | – | > 250 µM | 1.3 µM | – | – | – | – | – | 10 µM | – | – | – | – | – | CC50 ([12]; CRFK cells): > 100 µM
Nc1nc2c(ncn2COC(CO)CO)c(=O)[nH]1 [GANCICLOVIR] | – | – | – | – | – | > 100 µM | – | – | – | – | – | – | > 100 µM | – | – | – | – | – | –
